Source: ChEMBL document CHEMBL1828596, “Synthesis of methoxy- and bromo-substituted indirubins and their activities on apoptosis induction in human neuroblastoma cells” (Bioorg Med Chem Lett, 2011)
Calls of active or inactive are those of the source. No cut-off for these calls is given here.

system: SK-N-SH; assay: Cytotoxicity against human SK-N-SH cells assessed as cell viability up to 40 uM after 48 hrs by MTT assay; assay type: functional, cell-based; settings: not given
Summary of the method: (§1)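 MTT viability assay in neuroblastoma lines (IMR-32, SK-N-SH, NB-39) and normal cells (NHDF, HUVEC). Cells were exposed to the indicated concentrations of compound or DMSO vehicle for 48 h. Survival is expressed relative to the vehicle control as mean ± SEM, n = 3.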

| SMILES | Activity |
| --- | --- |
| O=C1Nc2ccccc2/C1=C1/Nc2ccccc2C1=O [INDIRUBIN] | inactive |
| CCc1ccc2c(c1)C(=O)/C(=C1/C(=O)Nc3ccccc31)N2 | inactive |
| COc1ccc2c(c1)NC(=O)/C2=C1\Nc2ccccc2C1=O | inactive |
| COc1cccc2c1NC(=O)/C2=C1\Nc2ccccc2C1=O | inactive |
| Cc1ccc2c(c1)C(=O)C(c1c(O)[nH]c3ccccc13)=N2 | inactive |

system: SK-N-SH; assay: Cytotoxicity against human SK-N-SH cells assessed as cell viability after 48 hrs by MTT assay; assay type: functional, cell-based; settings: not given; summary of the method: as §1

| SMILES | Activity |
| --- | --- |
| COc1ccc2c(c1)N/C(=C1\C(=O)Nc3ccccc31)C2=O | Active |
| COc1ccc2c(c1)C(=N\O)/C(=C1/C(=O)Nc3ccccc31)N2 | inactive |
| O=C1C(c2c(O)[nH]c3c(Br)cccc23)=Nc2ccccc21 | inactive |
| O=C1C(c2c(O)[nH]c3cc(Br)ccc23)=Nc2ccccc21 | inactive |

system: HUVEC; assay: Cytotoxicity against human HUVEC cells assessed as cell viability after 48 hrs by MTT assay; assay type: cell-based; settings: not given; summary of the method: as §1

| SMILES | Activity |
| --- | --- |
| COc1ccc2c(c1)C(=N\O)/C(=C1/C(=O)Nc3ccccc31)N2 | Non-toxic |
| O=C1C(c2c(O)[nH]c3c(Br)cccc23)=Nc2ccccc21 | Non-toxic |
| O=C1C(c2c(O)[nH]c3cc(Br)ccc23)=Nc2ccccc21 | Non-toxic |

system: NB39; assay: Cytotoxicity against human NB39 cells assessed as cell viability after 48 hrs by MTT assay; assay type: functional, cell-based; settings: not given; summary of the method: as §1

| SMILES | Activity |
| --- | --- |
| COc1ccc2c(c1)N/C(=C1\C(=O)Nc3ccccc31)C2=O | Active |
| COc1ccc2c(c1)C(=N\O)/C(=C1/C(=O)Nc3ccccc31)N2 | inactive |
| O=C1C(c2c(O)[nH]c3c(Br)cccc23)=Nc2ccccc21 | inactive |
| O=C1C(c2c(O)[nH]c3cc(Br)ccc23)=Nc2ccccc21 | inactive |

system: IMR-32; assay: Cytotoxicity against human IMR32 cells assessed as cell viability up to 40 uM after 48 hrs by MTT assay; assay type: functional, cell-based; settings: not given; summary of the method: as §1

| SMILES | Activity |
| --- | --- |
| O=C1Nc2ccccc2/C1=C1/Nc2ccccc2C1=O [INDIRUBIN] | inactive |
| CCc1ccc2c(c1)C(=O)/C(=C1/C(=O)Nc3ccccc31)N2 | inactive |
| COc1ccc2c(c1)NC(=O)/C2=C1\Nc2ccccc2C1=O | inactive |
| COc1cccc2c1NC(=O)/C2=C1\Nc2ccccc2C1=O | inactive |
| Cc1ccc2c(c1)C(=O)C(c1c(O)[nH]c3ccccc13)=N2 | inactive |

system: NB39; assay: Cytotoxicity against human NB39 cells assessed as cell viability up to 40 uM after 48 hrs by MTT assay; assay type: functional, cell-based; settings: not given; summary of the method: as §1

| SMILES | Activity |
| --- | --- |
| O=C1Nc2ccccc2/C1=C1/Nc2ccccc2C1=O [INDIRUBIN] | inactive |
| CCc1ccc2c(c1)C(=O)/C(=C1/C(=O)Nc3ccccc31)N2 | inactive |
| COc1ccc2c(c1)NC(=O)/C2=C1\Nc2ccccc2C1=O | inactive |
| COc1cccc2c1NC(=O)/C2=C1\Nc2ccccc2C1=O | inactive |
| Cc1ccc2c(c1)C(=O)C(c1c(O)[nH]c3ccccc13)=N2 | inactive |

system: NHDF; assay: Cytotoxicity against human NHDF cells assessed as cell viability after 48 hrs by MTT assay; assay type: cell-based; settings: not given; summary of the method: as §1

| SMILES | Activity |
| --- | --- |
| COc1ccc2c(c1)C(=N\O)/C(=C1/C(=O)Nc3ccccc31)N2 | Non-toxic |
| O=C1C(c2c(O)[nH]c3c(Br)cccc23)=Nc2ccccc21 | Non-toxic |
| O=C1C(c2c(O)[nH]c3cc(Br)ccc23)=Nc2ccccc21 | Non-toxic |

system: HUVEC; assay: (§2) Cytotoxicity against human HUVEC cells assessed as cell viability up to 40 uM after 48 hrs by MTT assay; assay type: cell-based; settings: huvec, 48 h; summary of the method: as §1

| SMILES | Activity |
| --- | --- |
| O=C1Nc2ccccc2/C1=C1/Nc2ccccc2C1=O [INDIRUBIN] | Non-toxic |
| CCc1ccc2c(c1)C(=O)/C(=C1/C(=O)Nc3ccccc31)N2 | Non-toxic |
| COc1ccc2c(c1)NC(=O)/C2=C1\Nc2ccccc2C1=O | Non-toxic |
| COc1cccc2c1NC(=O)/C2=C1\Nc2ccccc2C1=O | Non-toxic |
| Cc1ccc2c(c1)C(=O)C(c1c(O)[nH]c3ccccc13)=N2 | Non-toxic |

system: not listed separately; assay: as §2; assay type: cell-based; settings: HUVEC cells, read-out: Activity; summary of the method: as §1

| SMILES | viability at 48 h [%] |
| --- | --- |
| COc1ccc2c(c1)N/C(=C1\C(=O)Nc3ccccc31)C2=O | 60 |

system: NHDF; assay: (§3) Cytotoxicity against human NHDF cells assessed as cell viability up to 40 uM after 48 hrs by MTT assay; assay type: cell-based; settings: nhdf, 48 h; summary of the method: as §1

| SMILES | Activity |
| --- | --- |
| O=C1Nc2ccccc2/C1=C1/Nc2ccccc2C1=O [INDIRUBIN] | Non-toxic |
| CCc1ccc2c(c1)C(=O)/C(=C1/C(=O)Nc3ccccc31)N2 | Non-toxic |
| COc1ccc2c(c1)NC(=O)/C2=C1\Nc2ccccc2C1=O | Non-toxic |
| COc1cccc2c1NC(=O)/C2=C1\Nc2ccccc2C1=O | Non-toxic |
| Cc1ccc2c(c1)C(=O)C(c1c(O)[nH]c3ccccc13)=N2 | Non-toxic |

system: not listed separately; assay: as §3; assay type: cell-based; settings: NHDF cells, read-out: Activity; summary of the method: as §1

| SMILES | viability at 48 h [%] |
| --- | --- |
| COc1ccc2c(c1)N/C(=C1\C(=O)Nc3ccccc31)C2=O | 82 |

system: IMR-32; assay: Cytotoxicity against human IMR32 cells assessed as cell viability after 48 hrs by MTT assay; assay type: functional, cell-based; settings: not given; summary of the method: as §1

| SMILES | Activity |
| --- | --- |
| COc1ccc2c(c1)N/C(=C1\C(=O)Nc3ccccc31)C2=O | Active |
| COc1ccc2c(c1)C(=N\O)/C(=C1/C(=O)Nc3ccccc31)N2 | inactive |
| O=C1C(c2c(O)[nH]c3c(Br)cccc23)=Nc2ccccc21 | inactive |
| O=C1C(c2c(O)[nH]c3cc(Br)ccc23)=Nc2ccccc21 | inactive |
